Data: ChEMBL document CHEMBL1136721, “QSAR and classification of murine and human soluble epoxide hydrolase inhibition by urea-like compounds” (J Med Chem, 2003)

Assays:
[1] = target: T1, Bifunctional epoxide hydrolase 2 (Homo sapiens, UniProt P34913); assay: Inhibitory activity against human soluble epoxide hydrolase; N/A = could not be determined because of above the highest concentration (500 uM) of inhibitor tested.
T1 sequence (P34913 whole entry): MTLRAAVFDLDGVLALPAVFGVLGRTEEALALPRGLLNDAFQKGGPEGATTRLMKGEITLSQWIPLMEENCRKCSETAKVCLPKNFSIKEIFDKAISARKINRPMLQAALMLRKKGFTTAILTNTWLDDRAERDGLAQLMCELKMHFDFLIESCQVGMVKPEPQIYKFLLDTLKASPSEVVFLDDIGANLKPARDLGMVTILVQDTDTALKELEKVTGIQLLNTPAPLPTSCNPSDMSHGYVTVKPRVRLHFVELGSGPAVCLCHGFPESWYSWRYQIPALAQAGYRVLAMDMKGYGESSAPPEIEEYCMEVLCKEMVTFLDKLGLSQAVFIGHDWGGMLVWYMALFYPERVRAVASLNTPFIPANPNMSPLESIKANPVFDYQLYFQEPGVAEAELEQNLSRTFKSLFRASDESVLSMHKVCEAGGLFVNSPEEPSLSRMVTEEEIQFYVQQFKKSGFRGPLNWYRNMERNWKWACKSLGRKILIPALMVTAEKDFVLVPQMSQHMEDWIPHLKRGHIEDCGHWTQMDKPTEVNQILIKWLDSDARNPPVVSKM
How it was run: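 Recombinant human sEH made in baculovirus and affinity-purified (at least 97% pure, no detectable esterase or glutathione transferase activity). 0.20 µM enzyme preincubated with inhibitor for 5 min at 30 °C in pH 7.4 sodium phosphate buffer. Substrate: 40 µM racemic 4-nitrophenyl-trans-2,3-epoxy-3-phenylpropyl carbonate. 4-Nitrophenolate read at 405 nm over 1 min. Triplicate runs; top concentration 500 µM. IC50 by regression of at least five points, with at least two on each side in the linear region.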

[2] = target: T2, Bifunctional epoxide hydrolase 2 (Mus musculus, UniProt P34914); assay: Inhibitory activity against murine soluble epoxide hydrolase; N/A = could not be determined because of above the highest concentration (500 uM) of inhibitor tested.
T2 sequence (P34914 whole entry): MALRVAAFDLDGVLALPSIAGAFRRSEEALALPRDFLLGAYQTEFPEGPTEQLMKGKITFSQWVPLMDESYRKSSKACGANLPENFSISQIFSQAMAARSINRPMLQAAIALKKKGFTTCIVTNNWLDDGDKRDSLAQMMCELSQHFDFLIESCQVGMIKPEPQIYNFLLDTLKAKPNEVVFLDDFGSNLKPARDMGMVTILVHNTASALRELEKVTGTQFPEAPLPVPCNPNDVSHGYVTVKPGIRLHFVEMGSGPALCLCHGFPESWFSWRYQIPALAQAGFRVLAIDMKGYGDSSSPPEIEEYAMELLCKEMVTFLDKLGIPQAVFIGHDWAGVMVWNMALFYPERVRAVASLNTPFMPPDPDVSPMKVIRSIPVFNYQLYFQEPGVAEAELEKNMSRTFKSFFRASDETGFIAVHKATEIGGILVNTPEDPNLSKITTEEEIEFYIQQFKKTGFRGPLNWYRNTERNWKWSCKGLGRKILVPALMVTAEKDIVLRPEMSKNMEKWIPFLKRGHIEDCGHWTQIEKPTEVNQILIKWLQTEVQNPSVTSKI
How it was run: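 Mouse sEH expressed in baculovirus and affinity-purified (at least 97% pure by SDS-PAGE, no esterase or glutathione transferase activity). 0.10 µM enzyme held with inhibitor 5 min at 30 °C in pH 7.4 sodium phosphate buffer. Then 40 µM racemic 4-nitrophenyl-trans-2,3-epoxy-3-phenylpropyl carbonate added; 4-nitrophenolate followed at 405 nm for 1 min. Done in triplicate up to 500 µM inhibitor. IC50 regressed from at least five points bracketing the midpoint.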

Row | Compound | IC50 [1] | IC50 [2]
1 | CCCCCCNC(=O)NC | Not Active | 
2 | CN(C)C(=O)N(CCCCCC(=O)O)c1ccc(Cl)c(Cl)c1 | Not Active | Not Active
